Measurements reported in ChEMBL document CHEMBL1177836, “New quinoxaline 1, 4-di-N-oxides: anticancer and hypoxia-selective therapeutic agents” (Eur J Med Chem, 2010).
Converted amounts (≈) assume the structure as drawn.

Columns and labels:
HepG2 = test: Growth inhibition of human HepG2 cells after 48 hrs by SRB assay; format: functional, cell-based; details: HepG2, 48 h
Method in brief: (§1)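 Cells plated at 10⁴ per well and allowed 24 h to attach. Compounds dissolved in DMSO were added at 0.1, 2.5, 5 and 10 µg/ml and incubated 48 h at 37 °C under 5% CO₂. Cells were then fixed, washed and stained with sulforhodamine B, and colour intensity was read on an ELISA reader.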

U-251 = test: Growth inhibition of human U251 cells after 48 hrs by SRB assay; format: functional, cell-based; details: U-251, 48 h; method in brief: as §1
[1] = Cytotoxicity against mouse EAC cells in aerobic condition by trypan blue exclusion assay; format: functional, cell-based; details: Ehrlich
Method in brief: (§2)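 EAC cells aspirated from ascitic fluid of pre-inoculated female Swiss albino mice, suspended at 2.5×10⁶ cells/ml. Compounds freshly diluted in DMSO, 0.1 ml added per tube. Parallel aerobic and anaerobic tube sets; anaerobic tubes gassed with N₂ throughout. Incubation 2 h, then centrifugation. Trypan blue exclusion with haemocytometer counts; % viability = unstained cells/total cells × 100. DMSO-only negative control.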

[2] = Cytotoxicity against mouse EAC cells in hypoxic condition by trypan blue exclusion assay; format: functional, cell-based; details: Ehrlich
Method in brief: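 EAC suspension (2.5×10⁶ cells/ml, from ascitic fluid of pre-inoculated female Swiss albino mice) exposed 2 h to DMSO-dissolved compounds over 1–100 µg/ml, in air or under continuous N₂. Viability by trypan blue exclusion, haemocytometer counts. IC50 taken as the concentration causing 50% mortality in net cell numbers.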

[3] = Cytotoxicity against mouse EAC cells in aerobic condition assessed as cell viability at 100 ug/ml after 2 hrs by trypan blue exclusion assay; format: functional; details: Ehrlich, read-out: Activity; method in brief: as §2
[4] = Cytotoxicity against mouse EAC cells in hypoxic condition assessed as cell viability at 100 ug/ml after 2 hrs by trypan blue exclusion assay; format: functional; details: Ehrlich, read-out: Activity; method in brief: as §2
[5] = Cytotoxicity against mouse EAC cells in aerobic condition assessed as cell viability at 50 ug/ml after 2 hrs by trypan blue exclusion assay; format: functional; details: Ehrlich, read-out: Activity; method in brief: as §2
[6] = Cytotoxicity against mouse EAC cells in hypoxic condition assessed as cell viability at 50 ug/ml after 2 hrs by trypan blue exclusion assay; format: functional; details: Ehrlich, read-out: Activity; method in brief: as §2
[7] = Cytotoxicity against mouse EAC cells in aerobic condition assessed as cell viability at 25 ug/ml after 2 hrs by trypan blue exclusion assay; format: functional; details: Ehrlich, read-out: Activity; method in brief: as §2
[8] = Cytotoxicity against mouse EAC cells in hypoxic condition assessed as cell viability at 25 ug/ml after 2 hrs by trypan blue exclusion assay; format: functional; details: Ehrlich, read-out: Activity; method in brief: as §2
[9] = Cytotoxicity against mouse EAC cells in aerobic condition assessed as cell viability at 10 ug/ml after 2 hrs by trypan blue exclusion assay; format: functional; details: Ehrlich, read-out: Activity; method in brief: as §2
[10] = Cytotoxicity against mouse EAC cells in hypoxic condition assessed as cell viability at 10 ug/ml after 2 hrs by trypan blue exclusion assay; format: functional; details: Ehrlich, read-out: Activity; method in brief: as §2
[11] = Cytotoxicity against mouse EAC cells in aerobic condition assessed as cell viability at 5 ug/ml after 2 hrs by trypan blue exclusion assay; format: functional; details: Ehrlich, read-out: Activity; method in brief: as §2
[12] = Cytotoxicity against mouse EAC cells in hypoxic condition assessed as cell viability at 5 ug/ml after 2 hrs by trypan blue exclusion assay; format: functional; details: Ehrlich, read-out: Activity; method in brief: as §2
[13] = Cytotoxicity against mouse EAC cells in aerobic condition assessed as cell viability at 1 ug/ml after 2 hrs by trypan blue exclusion assay; format: functional; details: Ehrlich, read-out: Activity; method in brief: as §2
[14] = Cytotoxicity against mouse EAC cells in hypoxic condition assessed as cell viability at 1 ug/ml after 2 hrs by trypan blue exclusion assay; format: functional; details: Ehrlich, read-out: Activity; method in brief: as §2
[15] = Ratio of IC50 for mouse EAC cells in aerobic condition to IC50 for mouse EAC cells in hypoxic condition
Ehrlich = test: Cytotoxicity against mouse EAC cells in hypoxic condition assessed as concentration required for 1% cell survival

Row | IC50 (HepG2) [µg/mL] | IC50 (U-251) [µg/mL] | HCR (IC50 air/IC50 hypoxia ratio) [15] | SMILES | IC50 [1] [µg/mL] | IC50 [2] [µg/mL] | viability at 100 µg/mL [3] [%] | viability at 100 µg/mL [4] [%] | viability at 50 µg/mL [5] [%] | viability at 50 µg/mL [6] [%] | viability at 25 µg/mL [7] [%] | viability at 25 µg/mL [8] [%] | viability at 10 µg/mL [9] [%] | viability at 10 µg/mL [10] [%] | viability at 5 µg/mL [11] [%] | viability at 5 µg/mL [12] [%] | viability at 1 µg/mL [13] [%] | viability at 1 µg/mL [14] [%] | Potency (Ehrlich) [µg/mL]
1 | 6 (≈ 16.2 µM) | > 10 | – | COc1ccc(NC(=O)Nc2c(C)[n+]([O-])c3ccc(OC)cc3[n+]2[O-])cc1 | – | – | – | – | – | – | – | – | – | – | – | – | – | – | –
2 | 4.75 (≈ 19 µM) | > 10 | > 1 | CNc1c(C#N)[n+]([O-])c2cc(Cl)ccc2[n+]1[O-] | > 100 | > 100 | 89 | 72 | 82.7 | 81.4 | 94 | 90.6 | 96.7 | 92.7 | 96 | 96 | 100 | 99.5 | > 100
3 | 56.6 (≈ 318 µM) | 71.2 (≈ 400 µM) | – | Nc1n[n+]([O-])c2ccccc2[n+]1[O-] [TIRAPAZAMINE] | – | – | – | – | – | – | – | – | – | – | – | – | – | – | –
4 | – | – | > 7.4 | N#Cc1c(N)[n+]([O-])c2ccc(Cl)cc2[n+]1[O-] | > 100 | 13.5 (≈ 57.1 µM) | 94 | 5 | 94.3 | 43.5 | 95 | 65.1 | 97.3 | 71.3 | 98.8 | 87.8 | 100 | 94 | > 100
5 | 6 (≈ 19.5 µM) | > 10 | > 1 | COc1ccc2c(c1)[n+]([O-])c(NC(=O)OC(C)C)c(C)[n+]2[O-] | > 100 | > 100 | 87.7 | 63.2 | 92.6 | 76.2 | 97 | 82.3 | 99 | 90.4 | 99 | 91.9 | 100 | 94.8 | > 100
6 | 3.61 (≈ 13.1 µM) | > 10 | > 8 | COc1ccc2c(c1)[n+]([O-])c(C(=O)N=[N+]=[N-])c(C)[n+]2[O-] | > 100 | 12.5 (≈ 45.4 µM) | 56 | 1.3 | 77.9 | 6.2 | 80.7 | 11.3 | 83.9 | 58.3 | 99 | 81.1 | 94.5 | 94.5 | 90 (≈ 327 µM)
